Measured values: ChEMBL document CHEMBL1126849, “Synthesis of A-ring fluorinated derivatives of (17 alpha,20E/Z)-[125I]iodovinylestradiols: effect on receptor binding and receptor-mediated target tissue uptake” (J Med Chem, 1993)

Assays:
Details in all cases: in vivo
[1] = tested on: Rattus norvegicus; test: Biodistribution in thyroid of Immature Female rat after 5 hour administration of 3 micro Ci (111 kBq) in the absence of 60 microg estradiol; assay type: ADME, organism-based, Thyroid gland
Outline: (§1)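 Immature female Long Evans rats (21–24 days, 45–70 g), three to five per group, given 125I-labeled steroid (3 μCi, 111 kBq) by lateral tail vein without anesthesia. Vehicle: ethanol diluted in saline with 1% Tween-80, final ethanol 9%, 0.22 μm filtered. +E2 groups received 60 μg unlabeled estradiol co-injected. Killed under ether at set times; tissues KCl-washed, blotted, weighed, gamma counted; %ID/g, mean with SE.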

[2] = tested on: Rattus norvegicus; test: Biodistribution in uterus of Immature Female rat after 5 hour administration of 3 micro Ci (111 kBq) in the absence of 60 microg estradiol; assay type: ADME, organism-based
Outline: (§2)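 Immature female Long Evans rats (21–24 days, 45–70 g), 3–5 per group, unanesthetized in retention cages, given 3 μCi (111 kBq) 125I-labeled steroid by lateral tail vein. Vehicle: ethanol diluted with saline containing 1% Tween-80, final ethanol 9%. +E2 group co-injected 60 μg unlabeled estradiol (1 h only). Killed under ether; tissues KCl-washed, weighed, gamma-counted. Output: %ID/g (mean, SE) and uterus to blood or nontarget (muscle, spleen, lungs) ratios.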

[3] = tested on: Rattus norvegicus; test: Biodistribution in muscle of Immature Female rat after 1 hr administration of 3 micro Ci (111 kBq) in the absence of 60 microg estradiol; assay type: ADME, organism-based, Muscle tissue; outline: as §1
[4] = tested on: Rattus norvegicus; test: Biodistribution in blood of Immature Female rat after 12 hour administration of 3 micro Ci (111 kBq) in the absence of 60 microg estradiol; assay type: ADME, organism-based
Outline: (§3)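 Immature female Long Evans rats (21–24 days, 45–70 g), unanesthetized in retention cages, given 3 µCi (111 kBq) 125I-labeled steroid i.v. via lateral tail vein. Vehicle was ethanol diluted in saline containing 1% Tween-80, giving 9% ethanol final. The blocking group received 60 µg unlabeled estradiol co-injected. Rats were killed under ether by axillary bleeding, and tissues were KCl-washed and gamma-counted. Data are %ID/g, mean ± SE, n=3–5.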

[5] = tested on: Rattus norvegicus; test: Biodistribution in uterus of Immature Female rat after 12 hour administration of 3 micro Ci (111 kBq) in the absence of 60 microg estradiol; assay type: ADME, organism-based; outline: as §2
[6] = tested on: Rattus norvegicus; test: Biodistribution in spleen of Immature Female rat after 12 hour administration of 3 micro Ci (111 kBq) in the absence of 60 microg estradiol; assay type: ADME, organism-based; outline: as §1
[7] = tested on: Rattus norvegicus; test: Biodistribution in blood of Immature Female rat after 1 hr administration of 3 micro Ci (111 kBq) in the absence of 60 microg estradiol; assay type: ADME, organism-based; outline: as §3
[8] = tested on: Rattus norvegicus; test: Biodistribution in muscle of Immature Female rat after 5 hour administration of 3 micro Ci (111 kBq) in the absence of 60 microg estradiol; assay type: ADME, organism-based, Muscle tissue; outline: as §1
[9] = tested on: Rattus norvegicus; test: Biodistribution in spleen of Immature Female rat after 1 hr administration of 3 micro Ci (111 kBq) in the absence of 60 microg estradiol; assay type: ADME, organism-based; outline: as §1
[10] = tested on: Rattus norvegicus; test: Biodistribution in lungs of Immature Female rat after 1 hr administration of 3 micro Ci (111 kBq) in the absence of 60 microg estradiol; assay type: ADME, organism-based, Lung; outline: as §3
[11] = tested on: Rattus norvegicus; test: Biodistribution in uterus / spleen, muscle, lungs of Immature Female rat after 1 hr administration of 3 micro Ci (111 kBq) in the presence of (+E2); assay type: ADME, organism-based
Outline: (§4)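 Same in vivo procedure: immature female Long Evans rats (21–24 days), three to five per group, 3 μCi (111 kBq) tracer i.v. via tail vein in 9% ethanol/saline/1% Tween-80, ± 60 μg estradiol co-injected at 1 h. Uterus %ID/g (gamma counting) divided by blood, or by nontarget organ (muscle, spleen, lungs), %ID/g to give ratios.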

[12] = tested on: Rattus norvegicus; test: Biodistribution in blood of Immature Female rat after 1 hr administration of 3 micro Ci (111 kBq) in the presence of (+E2); assay type: ADME, organism-based; outline: as §3
[13] = tested on: Rattus norvegicus; test: Biodistribution in uterus of Immature Female rat after 1 hr administration of 3 micro Ci (111 kBq) in the presence of (+E2); assay type: ADME, organism-based; outline: as §2
[14] = tested on: Rattus norvegicus; test: Biodistribution in liver of Immature Female rat after 3 hour administration of 3 micro Ci (111 kBq) in the absence of 60 microg estradiol; assay type: ADME, organism-based; outline: as §3
[15] = tested on: Rattus norvegicus; test: Biodistribution in spleen of Immature Female rat after 1 hr administration of 3 micro Ci (111 kBq) in the presence of (+E2); assay type: ADME, organism-based; outline: as §1
[16] = tested on: Rattus norvegicus; test: Biodistribution in kidney of Immature Female rat after 1 hr administration of 3 micro Ci (111 kBq) in the presence of (+E2); assay type: ADME, organism-based; outline: as §3
[17] = tested on: Rattus norvegicus; test: Biodistribution in uterus of Immature Female rat after 1 hr administration of 3 micro Ci (111 kBq) in the absence of 60 microg estradiol; assay type: ADME, organism-based; outline: as §2
[18] = tested on: Rattus norvegicus; test: Biodistribution in uterus / spleen, muscle, lungs of Immature Female rat after 3 hour administration of 3 micro Ci (111 kBq) in the absence of 60 microg estradiol; assay type: ADME, organism-based; outline: as §4
[19] = tested on: Rattus norvegicus; test: Biodistribution in kidney of Immature Female rat after 5 hour administration of 3 micro Ci (111 kBq) in the absence of 60 microg estradiol; assay type: ADME, organism-based; outline: as §3
[20] = tested on: Rattus norvegicus; test: Biodistribution in uterus / blood of Immature Female rat after 12 hour administration of 3 micro Ci (111 kBq) in the absence of 60 microg estradiol; assay type: ADME, organism-based; outline: as §4
[21] = tested on: Rattus norvegicus; test: Biodistribution in uterus of Immature Female rat after 3 hour administration of 3 micro Ci (111 kBq) in the absence of 60 microg estradiol; assay type: ADME, organism-based; outline: as §2
[22] = tested on: Rattus norvegicus; test: Biodistribution in muscle of Immature Female rat after 3 hour administration of 3 micro Ci (111 kBq) in the absence of 60 microg estradiol; assay type: ADME, organism-based, Muscle tissue; outline: as §1
[23] = tested on: Rattus norvegicus; test: Biodistribution in liver of Immature Female rat after 12 hour administration of 3 micro Ci (111 kBq) in the absence of 60 microg estradiol; assay type: ADME, organism-based; outline: as §3
[24] = tested on: Rattus norvegicus; test: Biodistribution in lungs of Immature Female rat after 3 hour administration of 3 micro Ci (111 kBq) in the absence of 60 microg estradiol; assay type: ADME, organism-based, Lung; outline: as §3
[25] = tested on: Rattus norvegicus; test: Biodistribution in blood of Immature Female rat after 3 hour administration of 3 micro Ci (111 kBq) in the absence of 60 microg estradiol; assay type: ADME, organism-based; outline: as §3
[26] = tested on: Rattus norvegicus; test: Biodistribution in kidney of Immature Female rat after 1 hr administration of 3 micro Ci (111 kBq) in the absence of 60 microg estradiol; assay type: ADME, organism-based; outline: as §3
[27] = tested on: Rattus norvegicus; test: Biodistribution in muscle of Immature Female rat after 12 hour administration of 3 micro Ci (111 kBq) in the absence of 60 microg estradiol; assay type: ADME, organism-based, Muscle tissue; outline: as §1
[28] = tested on: Rattus norvegicus; test: Biodistribution in fat of Immature Female rat after 3 hour administration of 3 micro Ci (111 kBq) in the absence of 60 microg estradiol; assay type: ADME, organism-based, Adipose tissue; outline: as §3
[29] = tested on: Rattus norvegicus; test: Biodistribution in fat of Immature Female rat after 1 hr administration of 3 micro Ci (111 kBq) in the absence of 60 microg estradiol; assay type: ADME, organism-based, Adipose tissue; outline: as §3
[30] = tested on: Rattus norvegicus; test: Biodistribution in thyroid of Immature Female rat after 3 hour administration of 3 micro Ci (111 kBq) in the absence of 60 microg estradiol; assay type: ADME, organism-based, Thyroid gland; outline: as §1
[31] = tested on: Rattus norvegicus; test: Biodistribution in liver of Immature Female rat after 5 hour administration of 3 micro Ci (111 kBq) in the absence of 60 microg estradiol; assay type: ADME, organism-based; outline: as §3
[32] = tested on: Rattus norvegicus; test: Biodistribution in kidney of Immature Female rat after 12 hour administration of 3 micro Ci (111 kBq) in the absence of 60 microg estradiol; assay type: ADME, organism-based; outline: as §3

| Structure (SMILES) | ID/g [1] [%] | ID/g [2] [%] | ID/g [3] [%] | ID/g [4] [%] | ID/g [5] [%] | ID/g [6] [%] | ID/g [7] [%] | ID/g [8] [%] | ID/g [9] [%] | ID/g [10] [%] | ID/g [11] [%] | ID/g [12] [%] | ID/g [13] [%] | ID/g [14] [%] | ID/g [15] [%] | ID/g [16] [%] | ID/g [17] [%] | ID/g [18] [%] | ID/g [19] [%] | ID/g [20] [%] | other results |
| --- | --- | --- | --- | --- | --- | --- | --- | --- | --- | --- | --- | --- | --- | --- | --- | --- | --- | --- | --- | --- | --- |
| CO[C@H]1C[C@@]2(C)[C@@H](CC[C@@]2(O)/C=C\I)[C@@H]2CCc3cc(O)c(F)cc3[C@H]21 | 1210 | 8.81 | 0.58 | 0.17 | 6.45 | 0.22 | 0.54 | 0.29 | 0.59 | 0.76 | 0.64 | 0.87 | 0.94 | 1.51 | 5.3 | 2.83 | 8.36 | 21.65 | 0.71 | 50.35 | ID/g [21]: 9.59%; ID/g [22]: 0.38%; ID/g [23]: 0.65%; ID/g [24]: 0.54%; ID/g [25]: 0.45%; ID/g [26]: 1.56%; ID/g [27]: 0.1%; ID/g [28]: 1.15%; ID/g [29]: 1.71%; ID/g [30]: 882%; ID/g [31]: 1.12%; ID/g [32]: 0.29% |
| CO[C@H]1C[C@@]2(C)[C@@H](CC[C@@]2(O)/C=C/I)[C@@H]2CCc3c(ccc(O)c3F)[C@H]21 | 274 | 12.04 | 0.98 | 0.1 | 12.64 | 0.22 | 0.26 | 0.45 | 0.79 | 1.07 | 1.02 | 0.28 | 1.02 | 2.65 | 0.78 | 1.28 | 8.02 | 16.64 | 0.94 | 122.53 | ID/g [21]: 10.45%; ID/g [22]: 0.56%; ID/g [23]: 2.28%; ID/g [24]: 0.69%; ID/g [25]: 0.26%; ID/g [26]: 2.03%; ID/g [27]: 0.25%; ID/g [28]: 2.04%; ID/g [29]: 2.68%; ID/g [30]: 126%; ID/g [31]: 2.72%; ID/g [32]: 0.49% |
